Reference: ChEMBL document CHEMBL4706593, “Induced protein degradation of histone deacetylases 3 (HDAC3) by proteolysis targeting chimera (PROTAC)” (Eur J Med Chem, 2020)
pIC50: −log10 of the molar value. The source made the active and inactive calls. The rule behind the calls is not given here.

What was measured:
[1] = Down regulation of NFkappaB p65 expression in LPS/IFNgamma-induced mouse RAW264.7 cells at 10 uM incubated for 20 hrs followed by LPS/IFNgamma stimulation and measured after 4 hrs by Western blot analysis; conditions: raw264.7, 24 h
Outline: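 RAW264.7 cells treated and NF-κB p65 protein measured by western blot with p65 antibody (1:2500), β-actin loading control, HRP secondary and chemiluminescent detection.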

[2] = target: Histone deacetylase 1 (Homo sapiens, UniProt Q13547); assay: Inhibition of recombinant human C-terminal His/FLAG-tagged HDAC1 (1 to 482 residues) expressed in Sf9 insect cells using Boc-Lys(epsilon-Ac)-AMC as substrate measured after 90 mins by fluorescence assay
Histone deacetylase 1, sequence (Q13547 whole entry, the tested form may be a part): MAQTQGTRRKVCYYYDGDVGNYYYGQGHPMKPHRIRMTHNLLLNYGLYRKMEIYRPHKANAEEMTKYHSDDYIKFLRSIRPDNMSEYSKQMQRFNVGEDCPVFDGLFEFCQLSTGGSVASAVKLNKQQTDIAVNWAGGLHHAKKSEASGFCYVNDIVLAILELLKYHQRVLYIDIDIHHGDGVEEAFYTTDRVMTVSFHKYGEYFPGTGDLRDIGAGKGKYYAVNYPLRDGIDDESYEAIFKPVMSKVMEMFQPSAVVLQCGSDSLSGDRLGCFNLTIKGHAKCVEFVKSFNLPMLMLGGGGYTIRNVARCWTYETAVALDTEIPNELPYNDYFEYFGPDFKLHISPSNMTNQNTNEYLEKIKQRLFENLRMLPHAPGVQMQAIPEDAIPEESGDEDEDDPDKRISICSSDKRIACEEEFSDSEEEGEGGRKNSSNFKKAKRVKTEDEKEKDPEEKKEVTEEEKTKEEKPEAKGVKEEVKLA

[3] = target: Histone deacetylase 3/Nuclear receptor corepressor 2 (HDAC3/NCoR2) (Homo sapiens, UniProt O15379); assay: Inhibition of human recombinant C-terminal His-tagged HDAC3 (1 to 428 residues)/N-terminal GST-tagged NCOR2 (395 to 489 residues) expressed in baculovirus infected Sf9 insect cells using Boc-Lys(epsilon-Ac)-AMC as substrate measured after 90 mins by fluorescence assay
Histone deacetylase 3/Nuclear receptor corepressor 2 (HDAC3/NCoR2), sequence (O15379 whole entry, the tested form may be a part): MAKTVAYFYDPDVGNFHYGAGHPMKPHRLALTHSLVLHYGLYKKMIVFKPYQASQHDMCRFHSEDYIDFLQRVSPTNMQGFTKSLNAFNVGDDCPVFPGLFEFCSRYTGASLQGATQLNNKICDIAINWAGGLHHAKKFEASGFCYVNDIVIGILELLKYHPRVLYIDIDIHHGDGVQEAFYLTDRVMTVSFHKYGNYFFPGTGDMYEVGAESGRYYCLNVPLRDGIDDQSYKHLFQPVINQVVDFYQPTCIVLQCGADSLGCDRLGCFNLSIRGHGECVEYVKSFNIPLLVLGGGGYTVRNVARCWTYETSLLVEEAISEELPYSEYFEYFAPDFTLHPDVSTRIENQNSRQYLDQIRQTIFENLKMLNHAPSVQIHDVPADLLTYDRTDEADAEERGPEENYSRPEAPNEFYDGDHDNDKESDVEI
Histone deacetylase 3/Nuclear receptor corepressor 2 (HDAC3/NCoR2), sequence (Q9Y618 whole entry, further chain, the tested form may be a part): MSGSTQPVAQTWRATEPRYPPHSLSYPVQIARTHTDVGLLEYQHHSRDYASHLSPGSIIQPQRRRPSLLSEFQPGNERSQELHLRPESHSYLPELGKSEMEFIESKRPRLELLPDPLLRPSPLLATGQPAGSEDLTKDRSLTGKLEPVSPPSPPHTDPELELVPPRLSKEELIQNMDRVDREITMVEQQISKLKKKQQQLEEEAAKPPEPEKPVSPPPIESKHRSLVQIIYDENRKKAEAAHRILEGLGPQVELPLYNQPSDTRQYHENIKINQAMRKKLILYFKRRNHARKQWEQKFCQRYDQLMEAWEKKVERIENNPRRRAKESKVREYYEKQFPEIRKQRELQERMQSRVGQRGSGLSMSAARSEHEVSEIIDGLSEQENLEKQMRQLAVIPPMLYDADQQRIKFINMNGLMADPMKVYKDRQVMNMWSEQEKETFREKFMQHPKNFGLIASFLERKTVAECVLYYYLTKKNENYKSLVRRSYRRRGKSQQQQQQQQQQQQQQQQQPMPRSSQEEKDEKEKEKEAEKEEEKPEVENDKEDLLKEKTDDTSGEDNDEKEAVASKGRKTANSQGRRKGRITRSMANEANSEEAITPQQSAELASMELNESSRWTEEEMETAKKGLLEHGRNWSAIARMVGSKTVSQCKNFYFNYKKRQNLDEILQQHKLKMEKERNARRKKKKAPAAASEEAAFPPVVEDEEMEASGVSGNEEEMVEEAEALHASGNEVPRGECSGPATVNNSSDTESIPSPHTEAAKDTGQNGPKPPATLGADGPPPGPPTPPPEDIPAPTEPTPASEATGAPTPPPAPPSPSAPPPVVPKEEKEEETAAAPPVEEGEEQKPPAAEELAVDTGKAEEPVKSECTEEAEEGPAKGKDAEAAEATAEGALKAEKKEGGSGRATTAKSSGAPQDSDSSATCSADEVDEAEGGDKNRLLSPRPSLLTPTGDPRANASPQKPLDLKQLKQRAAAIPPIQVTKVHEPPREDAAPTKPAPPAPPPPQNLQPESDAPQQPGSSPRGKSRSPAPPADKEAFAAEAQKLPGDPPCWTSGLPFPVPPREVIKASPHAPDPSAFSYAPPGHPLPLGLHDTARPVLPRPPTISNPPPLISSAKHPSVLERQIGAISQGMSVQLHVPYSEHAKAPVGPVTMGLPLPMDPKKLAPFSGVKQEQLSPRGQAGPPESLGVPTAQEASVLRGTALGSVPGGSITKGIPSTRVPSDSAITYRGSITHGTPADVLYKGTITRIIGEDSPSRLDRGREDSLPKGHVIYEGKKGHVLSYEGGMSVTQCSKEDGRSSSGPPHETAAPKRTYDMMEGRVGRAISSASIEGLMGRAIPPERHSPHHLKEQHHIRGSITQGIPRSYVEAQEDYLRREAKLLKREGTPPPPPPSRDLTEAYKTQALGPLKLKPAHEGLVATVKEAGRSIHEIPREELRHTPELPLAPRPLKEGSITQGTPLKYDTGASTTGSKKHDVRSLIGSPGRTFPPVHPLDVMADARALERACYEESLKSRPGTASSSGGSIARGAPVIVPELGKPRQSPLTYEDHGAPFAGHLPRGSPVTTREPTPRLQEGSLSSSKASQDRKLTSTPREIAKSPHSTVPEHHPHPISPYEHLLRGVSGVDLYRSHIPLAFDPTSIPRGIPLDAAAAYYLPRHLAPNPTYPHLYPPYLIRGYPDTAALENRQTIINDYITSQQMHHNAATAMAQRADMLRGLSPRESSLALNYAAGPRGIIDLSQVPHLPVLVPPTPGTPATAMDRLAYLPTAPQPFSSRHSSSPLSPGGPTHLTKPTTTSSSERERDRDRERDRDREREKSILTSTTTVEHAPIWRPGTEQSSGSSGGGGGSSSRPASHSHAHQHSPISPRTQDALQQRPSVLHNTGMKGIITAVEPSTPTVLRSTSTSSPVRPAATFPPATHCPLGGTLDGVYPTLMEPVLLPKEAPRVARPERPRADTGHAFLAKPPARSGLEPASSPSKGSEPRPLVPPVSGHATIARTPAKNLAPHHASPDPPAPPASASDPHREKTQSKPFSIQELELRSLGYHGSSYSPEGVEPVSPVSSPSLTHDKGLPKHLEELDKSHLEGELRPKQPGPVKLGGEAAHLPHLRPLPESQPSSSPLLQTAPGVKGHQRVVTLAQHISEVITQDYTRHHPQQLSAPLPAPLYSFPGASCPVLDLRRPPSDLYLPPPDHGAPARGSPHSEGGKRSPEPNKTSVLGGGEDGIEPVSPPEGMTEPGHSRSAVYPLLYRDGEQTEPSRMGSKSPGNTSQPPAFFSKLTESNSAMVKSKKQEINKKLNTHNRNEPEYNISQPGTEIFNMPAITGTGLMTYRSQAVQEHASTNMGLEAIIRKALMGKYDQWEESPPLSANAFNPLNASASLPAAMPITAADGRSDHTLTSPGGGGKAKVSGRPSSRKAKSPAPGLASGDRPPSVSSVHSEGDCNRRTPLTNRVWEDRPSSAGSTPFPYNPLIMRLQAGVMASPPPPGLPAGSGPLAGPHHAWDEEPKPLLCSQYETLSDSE
Outline: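 Incubated with inhibitor dilutions (in 10% DMSO/buffer) and Boc-Lys(ε-Ac)-AMC, 90 min at 37 °C. Stopped with trypsin plus 200 µM vorinostat, 30 min at 37 °C.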

[4] = target: Histone deacetylase 2 (Homo sapiens, UniProt Q92769); assay: Inhibition of recombinant human full-length C-terminal FLAG-tagged HDAC2 expressed in baculovirus infected Sf9 insect cells using Boc-Lys(epsilon-Ac)-AMC as substrate measured after 90 mins by fluorescence assay
Histone deacetylase 2, sequence (Q92769 whole entry): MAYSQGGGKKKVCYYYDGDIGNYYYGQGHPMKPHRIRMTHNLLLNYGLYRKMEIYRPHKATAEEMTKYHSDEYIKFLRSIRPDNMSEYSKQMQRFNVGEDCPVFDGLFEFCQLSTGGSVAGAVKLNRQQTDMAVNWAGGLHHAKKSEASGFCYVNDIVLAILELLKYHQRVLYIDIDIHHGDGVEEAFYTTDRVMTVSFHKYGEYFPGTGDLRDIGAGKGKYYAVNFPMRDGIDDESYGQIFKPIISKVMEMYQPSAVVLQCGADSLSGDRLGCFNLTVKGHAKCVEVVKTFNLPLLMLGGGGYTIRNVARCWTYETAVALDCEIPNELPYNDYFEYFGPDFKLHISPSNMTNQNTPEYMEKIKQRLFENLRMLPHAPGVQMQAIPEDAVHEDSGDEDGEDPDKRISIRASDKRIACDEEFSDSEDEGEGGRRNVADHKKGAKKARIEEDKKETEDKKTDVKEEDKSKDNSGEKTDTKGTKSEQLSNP

[5] = target: T1, Protein cereblon/Histone deacetylase 3 (Mus musculus) (UniProt O88895+Q8C7D2); assay: Protac activity at CRBN/HDAC3 in mouse RAW264.7 cells assessed as induction of HDAC3 degradation at 10 uM by Western blot analysis; format: cell-based
Outline: (§1)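 RAW264.7 macrophages treated at 10 µM. Cells lysed in ice-cold HEPES/MgCl2/EDTA/0.5% Triton X-100 with protease inhibitors, protein by BCA, 4–12% Bis-Tris SDS-PAGE, PVDF transfer. Probed with HDAC1, HDAC2 or HDAC3 antibodies (1:2000) and β-actin, then HRP secondary and chemiluminescence. Bands quantified by densitometry as fold of untreated control, mean ± SD of 2 independent experiments.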

[6] = target: T2, Protein cereblon/Histone deacetylase 1 (Mus musculus) (UniProt O09106+Q8C7D2); assay: Protac activity at CRBN/HDAC1 in mouse RAW264.7 cells assessed as induction of HDAC1 degradation at 10 uM by Western blot analysis; format: cell-based; outline: as §1
T2 sequence (O09106 whole entry, looked up, one chain of several): as the sequence (Q13547 whole entry, the tested form may be a part) above, with R8K, D399E, E424D counted along it

[7] = Cytotoxicity against mouse RAW264.7 cells assessed as cell survival up to 10 uM measured after 24 hrs by MTS assay relative to control; format: cell-based; conditions: read-out: Survival
Outline: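 RAW264.7 macrophages (ATCC, passage 5–16) grown in DMEM GlutaMAX with 10% heated FBS at 37 °C, 5% CO2. Cells seeded at 25,000 cells/cm2 and treated the next day in fresh medium with compound up to 10 μM for 24 h at 37 °C. CellTiter 96 AQueous One (MTS) reagent added for 2 h at 37 °C in the dark, absorbance read at 490 nm, expressed as % of control.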

[8] = system: RAW264.7; assay: Cytotoxicity against mouse RAW264.7 cells assessed as reduction in cell proliferation at 3 uM measured after 24 hrs by MTS assay relative to control; format: cell-based; design: scale not given: the % may be the effect or the level left; conditions: raw264.7, 24 h
Outline: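 RAW264.7 cells (passage 5–16, DMEM GlutaMAX with 10% heated FBS, 37 °C, 5% CO2) seeded at 25,000 cells/cm2. Next day, medium swapped for fresh medium containing compound. After 24h, CellTiter 96 AQueous One (MTS) added, 2h at 37 °C in dark. Absorbance read at 490 nm and expressed as % of control.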

[9] = target: T2, Protein cereblon/Histone deacetylase 1 (Mus musculus); assay: Protac activity at CRBN/HDAC1 in mouse RAW264.7 cells assessed as induction of HDAC1 degradation at 0.01 to 10 uM measured after 24 hrs by Western blot analysis; format: cell-based; conditions: dose 0.01-10 µM
[10] = target: T1, Protein cereblon/Histone deacetylase 3 (Mus musculus); assay: Protac activity at CRBN/HDAC3 in mouse RAW264.7 cells assessed as induction of HDAC3 degradation at 10 uM measured after 6 to 48 hrs by Western blot analysis; format: cell-based; conditions: time 6-48 hrs
Outline: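 RAW264.7 macrophages treated for the indicated times. HDAC3 level measured by western blot against β-actin. Bands quantified as fold of untreated control, mean ± SD of 2 independent experiments.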

[11] = target: T3, Protein cereblon/Histone deacetylase 2 (Mus musculus) (UniProt P70288+Q8C7D2); assay: Protac activity at CRBN/HDAC2 in mouse RAW264.7 cells assessed as induction of HDAC2 degradation at 0.01 to 10 uM measured after 24 hrs by Western blot analysis; format: cell-based; conditions: dose 0.01-10 µM
T3 sequence (P70288 whole entry, looked up, one chain of several): as the sequence (Q92769 whole entry) above, with V289A, T477P, T480A counted along it
Outline: (§2)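 RAW264.7 cells treated across 0.001–30 µM. Lysates blotted as standard, but membranes blocked in Odyssey buffer and probed with IRDye 680RD anti-mouse and 800CW anti-rabbit secondaries (1:10000). Bands imaged on a fluorescence scanner and quantified to derive DC50 (50% degradation concentration), expressed as percentage of untreated control, mean ± SD of 2–3 independent experiments.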

[12] = target: T4, Protein cereblon/Histone deacetylase 3 (Mus musculus, UniProt O88895+Q8C7D2); assay: Protac activity at CRBN/HDAC3 in mouse RAW264.7 cells assessed as induction of HDAC3 degradation measured after 24 hrs by Western blot analysis; format: cell-based; outline: as §2
T4 sequence (O88895 whole entry): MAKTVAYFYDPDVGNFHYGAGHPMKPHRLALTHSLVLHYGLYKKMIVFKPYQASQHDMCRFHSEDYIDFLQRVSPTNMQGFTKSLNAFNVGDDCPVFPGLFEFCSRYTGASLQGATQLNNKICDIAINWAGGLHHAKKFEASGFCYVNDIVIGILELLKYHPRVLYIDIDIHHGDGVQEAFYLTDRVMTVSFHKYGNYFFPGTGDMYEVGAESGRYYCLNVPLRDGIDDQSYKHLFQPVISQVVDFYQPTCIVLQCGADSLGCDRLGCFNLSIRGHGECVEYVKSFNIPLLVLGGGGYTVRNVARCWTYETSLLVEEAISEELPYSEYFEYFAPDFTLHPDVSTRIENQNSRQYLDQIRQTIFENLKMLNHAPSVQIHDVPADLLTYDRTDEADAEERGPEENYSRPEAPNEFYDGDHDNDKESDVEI
T4 sequence (Q8C7D2 whole entry): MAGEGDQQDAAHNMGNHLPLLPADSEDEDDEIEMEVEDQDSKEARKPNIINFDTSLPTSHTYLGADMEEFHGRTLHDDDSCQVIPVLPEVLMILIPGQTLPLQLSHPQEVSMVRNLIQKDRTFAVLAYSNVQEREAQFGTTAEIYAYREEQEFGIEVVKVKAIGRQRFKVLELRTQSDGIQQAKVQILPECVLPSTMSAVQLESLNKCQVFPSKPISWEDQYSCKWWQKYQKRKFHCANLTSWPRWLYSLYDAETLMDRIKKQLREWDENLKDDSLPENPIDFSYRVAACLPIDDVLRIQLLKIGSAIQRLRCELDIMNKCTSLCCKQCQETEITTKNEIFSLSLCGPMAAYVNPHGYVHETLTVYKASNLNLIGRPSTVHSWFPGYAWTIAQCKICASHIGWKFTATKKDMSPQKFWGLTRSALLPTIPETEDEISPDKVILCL

[13] = target: T1, Protein cereblon/Histone deacetylase 3 (Mus musculus); assay: Protac activity at CRBN/HDAC3 in mouse RAW264.7 cells assessed as induction of HDAC3 degradation at 10 uM measured after 24 hrs in presence of CRBN ligand pomalidomide by Western blot analysis; format: cell-based
Outline: (§3)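 RAW264.7 cells pre-treated 1h with pomalidomide or CI994 (competitor), then the PROTAC added for 24h combined treatment. Control cells received competitor alone for 25h. HDAC3 measured by western blot, quantified as fold of untreated control, mean ± SD of 2 independent experiments.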

[14] = target: T1, Protein cereblon/Histone deacetylase 3 (Mus musculus); assay: Protac activity at CRBN/HDAC3 in mouse RAW264.7 cells assessed as induction of HDAC3 degradation at 10 uM measured after 24 hrs in presence of HDAC ligand CI994 by Western blot analysis; format: cell-based; outline: as §3
[15] = target: T1, Protein cereblon/Histone deacetylase 3 (Mus musculus); assay: Protac activity at CRBN/HDAC3 in mouse RAW264.7 cells assessed as increase of H3K27 acetylation at 10 uM measured after 24 hrs by Western blot analysis; format: cell-based
Outline: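 RAW264.7 macrophages treated for 24h. H3K27 acetylation measured by western blot with acH3K27 antibody (1:1000), HRP detection. Bands quantified as fold of untreated control, mean ± SD of 2 independent experiments.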

[16] = system: RAW264.7; assay: Effect on LPS/IFNgamma-induced IL-10 mRNA expression in mouse RAW264.7 cells at 1 uM incubated for 20 hrs followed by LPS/IFNgamma stimulation and measured after 4 hrs by RT-qPCR analysis; format: functional, cell-based; conditions: time 24.0 hrs
Outline: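 RAW264.7 macrophages treated for 24h, with LPS/IFNγ stimulation during the final 4h. Vehicle cells received a proportional DMSO dilution. Total RNA isolated from DPBS-washed cells and IL-10 transcription measured by RT-qPCR. Mean ± SD of 2–3 independent experiments.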

[17] = target: T1, Protein cereblon/Histone deacetylase 3 (Mus musculus); assay: Protac activity at CRBN/HDAC3 in mouse RAW264.7 cells assessed as induction of HDAC3 degradation at 10 uM measured after 24 hrs in presence of proteasome inhibitor bortezomib by Western blot analysis; format: cell-based
Outline: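 RAW264.7 macrophages treated 24h with bortezomib, the PROTAC, or both together. HDAC3 measured by western blot, quantified as fold of untreated control, mean ± SD of 2 independent experiments.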

[18] = target: T1, Protein cereblon/Histone deacetylase 3 (Mus musculus); assay: Protac activity at CRBN/HDAC3 in mouse RAW264.7 cells assessed as induction of HDAC3 degradation at 10 to 100 uM measured after 24 hrs by Western blot analysis; format: cell-based; conditions: dose 10-100 µM
Outline: (§4)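 RAW264.7 macrophages exposed to 1–100 µM for HDAC1/2/3 level assessment. Protein read by western blot: lysis, BCA, Bis-Tris SDS-PAGE, PVDF, overnight 4 °C primary antibodies (HDAC1, 2, 3 at 1:2000; β-actin 1:10000), HRP secondaries, chemiluminescence.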

[19] = target: T3, Protein cereblon/Histone deacetylase 2 (Mus musculus); assay: Protac activity at CRBN/HDAC2 in mouse RAW264.7 cells assessed as induction of HDAC2 degradation at 100 uM measured after 24 hrs by Western blot analysis; format: cell-based; outline: as §4
[20] = target: Protein cereblon/Histone deacetylase 3 (Homo sapiens) (UniProt O15379+Q96SW2); assay: Protac activity at CRBN/HDAC3 in human A549 cells assessed as induction of HDAC3 degradation up to 50 uM by Western blot analysis; format: cell-based; conditions: dose microM <=50
Protein cereblon/Histone deacetylase 3 (Homo sapiens), sequence (O15379 whole entry, looked up): as the sequence (O15379 whole entry, the tested form may be a part) above
Protein cereblon/Histone deacetylase 3 (Homo sapiens), sequence (Q96SW2 whole entry, looked up): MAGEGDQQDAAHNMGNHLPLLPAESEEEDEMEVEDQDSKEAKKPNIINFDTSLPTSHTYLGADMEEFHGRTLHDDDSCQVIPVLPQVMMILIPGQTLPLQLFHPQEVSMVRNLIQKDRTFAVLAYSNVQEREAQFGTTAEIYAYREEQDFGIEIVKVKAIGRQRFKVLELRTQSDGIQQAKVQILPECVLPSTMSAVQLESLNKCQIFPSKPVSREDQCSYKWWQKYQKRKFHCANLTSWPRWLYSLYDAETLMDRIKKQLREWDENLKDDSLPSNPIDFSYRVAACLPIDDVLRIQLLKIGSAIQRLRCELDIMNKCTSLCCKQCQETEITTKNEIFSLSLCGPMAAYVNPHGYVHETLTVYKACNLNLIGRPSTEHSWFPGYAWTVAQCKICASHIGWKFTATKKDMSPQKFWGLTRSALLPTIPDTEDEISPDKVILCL

[21] = target: T2, Protein cereblon/Histone deacetylase 1 (Mus musculus); assay: Protac activity at CRBN/HDAC1 in mouse RAW264.7 cells assessed as induction of HDAC1 degradation at 30 to 100 uM measured after 24 hrs by Western blot analysis; format: cell-based; conditions: dose 30-100 µM; outline: as §4
[22] = target: T3, Protein cereblon/Histone deacetylase 2 (Mus musculus); assay: Protac activity at CRBN/HDAC2 in mouse RAW264.7 cells assessed as induction of HDAC2 degradation at 10 uM by Western blot analysis; format: cell-based; outline: as §1

SMILES	Activity [1]	pIC50 [2]	pIC50 [3]	pIC50 [4]	Activity [5]	Activity [6]	viability at 24 h [7] [%]	other results
O=C1CCC(N2C(=O)c3ccccc3C2=O)C(=O)N1 (stereo not given) [THALIDOMIDE]	Toxic	–	–	–	–	–	–	–
Nc1ccccc1NC(=O)c1ccc(NC(=O)CCCNC(=O)CNc2cccc3c2C(=O)N(C2CCC(=O)NC2=O)C3=O)cc1 (stereo not given)	–	6.49	6.25	5.82	inactive	inactive	> 80	–
Nc1ccccc1NC(=O)c1ccc(NC(=O)CCCCNc2cccc3c2C(=O)N(C2CCC(=O)NC2=O)C3=O)cc1 (stereo not given)	–	6.38	6.00	6.00	–	inactive	> 80	–
Nc1ccccc1NC(=O)c1ccc(NC(=O)CCCNc2cccc3c2C(=O)N(C2CCC(=O)NC2=O)C3=O)cc1 (stereo not given)	–	6.44	6.06	5.92	Active	inactive	> 80	–
CC(=O)Nc1ccc(C(=O)Nc2ccccc2N)cc1 [TACEDINALINE]	–	–	–	–	–	–	–	Activity [8]: 30%
Nc1cccc2c1CN(C1CCC(=O)NC1=O)C2=O (stereo not given) [LENALIDOMIDE]	Toxic	–	–	–	–	–	–	–
Nc1cccc2c1C(=O)N(C1CCC(=O)NC1=O)C2=O (stereo not given) [POMALIDOMIDE]	Toxic	–	–	–	–	–	–	–
Nc1cc(F)ccc1NC(=O)c1ccc(NC(=O)CCCCNC(=O)CNc2cccc3c2C(=O)N(C2CCC(=O)NC2=O)C3=O)cc1 (stereo not given)	Toxic	5.44	5.96	5.38	–	–	–	Activity [9]: inactive; Activity [10]: Active; Activity [11]: inactive; DC50 [12]: 320 nM; Activity [13]: inactive; Activity [14]: inactive; Activity [15]: Active; Activity [16]: inactive; Activity [17]: inactive
Nc1ccccc1NC(=O)c1ccc(NC(=O)CCCCNC(=O)CNc2cccc3c2C(=O)N(C2CCC(=O)NC2=O)C3=O)cc1 (stereo not given)	–	6.54	6.28	6.21	Active	inactive	> 80	Activity [18]: Active; Activity [19]: Active; Activity [20]: inactive; Activity [21]: Active
Nc1ccccc1NC(=O)c1ccc(NC(=O)CCCCCNc2cccc3c2C(=O)N(C2CCC(=O)NC2=O)C3=O)cc1 (stereo not given)	–	6.66	6.27	6.01	–	inactive	> 80	Activity [22]: Active
